# GASC-1 inh = inhibitors of GASC-1 histone demethylase, primary screen, biochemical, fluorescence, DELFIA europium. Lysine-specific demethylase 4C (Homo sapiens), Q9H3R0. GST-JMJD2C(1-420) H3K9me3 demethylation. inhibition, % at 2.35 µM. 0.069% of 330,000 active;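 active = more than half of a compound's replicate wells show inhibition beyond 50%, single wells judged on their own value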;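 also: signal counts dimethyl H3K9 product captured on neutravidin plate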
# SIAE primary = human SIAE inhibitors, primary screen, biochemical, fluorescence polarization, FP-Rh probe, 1536-well HTS; Sialate O-acetylesterase (Homo sapiens), Q9HAT2; SIAE FP-Rh probe binding; inhibition, % at 9.66 µM; 0.69% of 370,000 active;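 active = inhibition above a cutoff: mean of compounds within the control limits plus 3 SD of those, cut at about 17% in these data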
# mABHD4 FP = ABHD4 inhibitors, primary screen, biochemical, fluorescence polarization, mouse; purified mABHD4, FP-Rh probe fluorescence polarization; inhibition, % at 8.92 µM; 0.54% of 370,000 active; AID 720543, 2013;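 active = inhibition exceeding the mean over every tested compound plus 3 SD, cut at about 30% in these data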
#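 Test system: mABHD4 protein; Read-out basis: % inhibition; Incubation: 45 min + 60 min at 25 °C; Repeats: single replicate; Technique: fluorescence polarization with parallel and perpendicular emission, 525/598 nm; Compound: 8.92 µM, single dose; Benchmarks: full inhibition S159A mutant plus DMSO, zero as sample-well median.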
# PRMT1 FP inh = PRMT1 methyltransferase inhibitors, primary screen, biochemical, fluorescence polarization | 1.3% of 370,000 active | recombinant PRMT1, activity-based probe fluorescence polarization | Protein arginine N-methyltransferase 1 (Homo sapiens), Q99873 | AID 652257, 2013 | inhibition, % at 2.79 µM;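 active = inhibition above about 21% made by adding two undisclosed values, limit read from the data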
# HTRA1 inh = HTRA1 serine protease inhibitors, primary screen, biochemical, fluorescence polarization, HTS; AID 504803, 2011; Q92743; recombinant HTRA1, FP-rhodamine activity-based probe; inhibition, % at 5.96 µM; 0.5% of 340,000 active; in the data active = inhibition above about 36%
# Target sequence (Q92743 whole entry, looked up): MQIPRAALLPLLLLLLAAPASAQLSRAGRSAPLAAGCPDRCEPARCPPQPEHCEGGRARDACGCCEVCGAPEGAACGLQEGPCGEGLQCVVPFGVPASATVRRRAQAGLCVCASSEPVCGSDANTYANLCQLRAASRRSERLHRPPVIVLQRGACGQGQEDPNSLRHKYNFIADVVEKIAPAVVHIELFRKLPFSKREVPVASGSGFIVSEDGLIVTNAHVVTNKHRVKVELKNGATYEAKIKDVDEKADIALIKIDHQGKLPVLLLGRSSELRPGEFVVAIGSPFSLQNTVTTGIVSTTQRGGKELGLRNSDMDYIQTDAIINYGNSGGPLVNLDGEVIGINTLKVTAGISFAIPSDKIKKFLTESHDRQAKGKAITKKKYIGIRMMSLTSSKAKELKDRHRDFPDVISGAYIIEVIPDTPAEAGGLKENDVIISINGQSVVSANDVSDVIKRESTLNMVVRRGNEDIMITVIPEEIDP
# mABHD4 conf = ABHD4 inhibitors, retest, confirmation, biochemical, fluorescence polarization, mouse; shares compounds with mABHD4 FP; purified mABHD4, FP-Rh probe fluorescence polarization; inhibition, % at 8.92 µM; 55% of 1,800 active; AID 720658, 2013;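 active = mean inhibition across replicates above the hit cutoff set in the primary screen, cut at about 30% in these data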
# Hits are given with their value; 0 = inactive; - = not tested or not shown. Shown are actives, neighbours in structure and some others; about 2.4% of the full set was active somewhere.
SMILES,GASC-1 inh,SIAE primary,mABHD4 FP,PRMT1 FP inh,HTRA1 inh,mABHD4 conf
C/C(=N\Nc1nc2ccccc2[nH]1)c1ccc(N2CCOCC2)cc1,0,0,33.2,0,0,29.6
Cc1c(C(=O)O)cccc1-n1c(C)cc(/C=N/Nc2ccc([N+](=O)[O-])cn2)c1C,0,0,29.6,0,0,48.1
CN(c1ccccc1)S(=O)(=O)c1ccc(NC(=O)CC(=O)c2ccccc2)cc1,-,0,32,0,0,0
N#Cc1cc(-c2ccccc2)cnc1Sc1ccccc1,0,0,0,0,0,-
O=C(O)c1cccc(-c2ccc(/C=N/Nc3ccc([N+](=O)[O-])cc3)o2)c1,0,0,39,0,0,53
Cn1c(NCc2ccc3occc3c2)nc2cc(-c3ccc(F)cc3)sc2c1=O,-,0,0,0,-,-
C/C(=N\Nc1nc2ccccc2[nH]1)c1ccc(Cl)s1,0,0,30.7,0,0,0
O=C(O)c1ccc(N/N=C/c2ccc(-c3cc(Cl)ccc3Cl)o2)cc1,0,0,0,0,0,-
COc1ccccc1C(=O)NC(=S)Nc1cccc2cc(O)ccc12,0,0,0,0,0,-
COc1ccc(-n2cc(COC(=O)NCCc3ccccc3)nn2)cc1,-,0,0,0,-,-
COC(=O)c1ccccc1NC1OC(=O)c2ccccc21 (stereo unspecified),0,0,0,0,0,-
COc1cc(NC(=O)Nc2nc(C(N)Cc3ccc(C(F)(F)F)cc3)cs2)cc(OC)c1OC (stereo unspecified),-,0,44,0,-,39
Nc1c(Cl)ncnc1N/N=C/c1ccccn1,0,0,54.2,0,-,53.8
CC(=O)c1cccc(NC(=O)/C(=C\c2ccco2)NC(=O)c2cccs2)c1,0,0,0,0,0,-
C/C(=N\NC(=O)c1ccccc1O)C1C(=O)c2ccccc2C1=O,0,0,46,0,0,64
O=S1(=O)CC(N2CCCCC2)CN1CCc1ccccc1 (stereo unspecified),-,0,0,0,-,-
C/C(=N\NC(=O)c1ccccc1)c1ccc(N2CCOCC2)cc1,0,0,71.0,0,0,0
Nc1[nH]n2c(=O)c3c(nc2c1N=Nc1ccc(Cl)cc1)CCCC3,0,0,31.0,0,0,33.5
CCOc1cccc2sc(NN)nc12,-,0,71.2,0,0,71.5
Cc1cc(C(=O)O)ccc1-n1c(C)cc(/C=C(/C#N)C(=O)Nc2ccccc2)c1C,0,0,46,0,-,0
O=C(O)c1ccc(N2CCN(C(c3ccccc3)c3ccccc3)CC2)c([N+](=O)[O-])c1,0,0,32,0,0,47
CCN=c1scc(C)n1/N=C/c1cc(Br)c(O)c(OC)c1,0,0,30,0,0,33
COc1ccc2c(c1)C(CC(C)=O)N(c1ccc(-c3cccs3)cc1)C(c1ccsc1)=C2 (stereo unspecified),-,0,0,0,-,-
CCCc1nnc(NC(=O)C23CC4CC(CC(C4)C2)C3)s1,0,0,0,0,0,-
CN(Cc1ccccc1)C(=O)CN1C(=O)NC2(CCCC2)C1=O,0,0,0,0,0,-
SMILES,GASC-1 inh,SIAE primary,mABHD4 FP,PRMT1 FP inh,HTRA1 inh,mABHD4 conf
NC1=NC(=O)/C(=C\c2ccco2)S1,0,0,31,63,0,0
Cc1ccc(-c2nc3c(Cl)cc(C(F)(F)F)cn3c2Cc2ccccc2C(F)(F)F)cc1,-,0,0,0,-,-
CCC(CC)NC(=O)O[C@H]1CC[C@@]23CCCN2C(=O)CCC[C@H]3C1,-,0,0,0,-,-
CCOc1ccc(C(=O)Nc2nc3ccccc3[nH]2)cc1OCC,0,0,35,0,0,40
CCN1CCN(CC(=O)N2N=C(c3cccs3)CC2c2ccc(OC)c(OC)c2)C(=O)C1=O (stereo unspecified),0,0,0,0,0,-
NC1=NC(=O)CC(C(=O)Nc2cccc3ccccc23)S1 (stereo unspecified),0,-,-,-,0,-
CCn1c(SCC(=O)NCCc2ccccc2)nc2sc3c(c2c1=O)CCN(C)C3,-,0,0,0,0,-
O=S(=O)(O)c1cccc2cccc(Nc3ccccc3)c12,0,0,61,25,0,0

# Compound activity (PubChem BioAssay)
